Source: PubChem BioAssay
Inconclusive results are not listed.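 Rule for the calls, unless noted: active = viability increase at or above a cutoff of the median across tested compounds plus 3 SD (cut at about 8.5% in these data, passing the limit was not always enough); inconclusive = some gains above the cutoff, reason not given; inactive = the rest.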

Columns and labels:
[1] = S. cerevisiae growth inhibition in permissive medium (OD615), pilot counter-assay for S. cerevisiae lifespan shortening project, permissive growth control (AID 705;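 active = growth inhibition above 25% in both replicates, a cutoff set 3 SD above the mean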); settings: OD615, 24 h, at 10 µM, active compounds read high
Summary of the method: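 System: S. cerevisiae with engineered DeaD lifespan system / Measured by: absorbance (optical density) at 615 nm / Read-out: reduction in yeast growth (OD615) / Times: 4 h cell pre-growth, 24 h exposure at 30 °C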

[2] = S. cerevisiae growth inhibition in restrictive medium, OD615, pilot screen, restrictive growth control, yeast lifespan reduction project (AID 706;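 active = growth inhibition above a set limit, 3 SD over mean compound inhibition, in both replicates, cut at about 43% in these data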;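 note: modified DeaD lifespan yeast strain shifted to restrictive glucose medium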); settings: OD615, 48 h, at 10 µM, active compounds read high
Summary of the method: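 System: Engineered S. cerevisiae DeaD strain | Buffer or medium: Glucose-based CSMM-D restrictive medium | Schedule: 4 h pre-incubation, 48 h exposure at 30 °C | Technique: Optical density at 615 nm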

[3] = doxorubicin toxicity protection in MRP-1 cells – H69AR cells, CellTiter-Glo, duplicate, MRP-1 activator project, pilot screen (AID 807); settings: H69AR viability with doxorubicin, CellTiter-Glo luminescence; at 10 µM; active compounds read high;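 note: compound pretreatment 18-22 h then 72 h combined with doxorubicin; 0% = doxorubicin alone and 100% = vehicle without doxorubicin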
[4] = viability of HCT116 without oncogenic beta-catenin – human colon tumor cells, pilot screen (AID 823;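 active = cell viability at or below a set limit in both duplicate runs, the limit being the all-compound median minus 4 SD, cut at about 23% in these data, passing the limit was not always enough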;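 note: 0% = wells killed by 20 µM Hyamine and 100% = untreated DMSO cell wells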); settings: HCT116 beta-catenin knockout viability, CellTiter-Glo, 60 h; at 10 µM; active compounds read low
[5] = viability of PTEN-null HCT116 cells – cell-based, HCT116 clonal line, CellTiter-Glo, pilot screen (AID 824;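 active = viability at or below 27.92% in each of two runs, the all-compound median minus 4 SD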;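 note: 0% = 20 µM Hyamine control and 100% = vehicle cell control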); settings: HCT116 PTEN-deleted viability, 60 h, at 10 µM, active compounds read low
[6] = RAM pathway blockade in budding yeast – dse1pr::URA3 reporter, 5-FOA selection, pilot screen (AID 869;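 active = inhibition over a set limit, the all-compound mean plus 3 SD, in both replicate runs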;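 note: 0% = DMSO wells with no growth and 100% = 10 µM 1-NA-PP1 with full growth; RAM network block rescues cells from 5-FOA so hits raise OD615 growth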); settings: S. cerevisiae dse1pr::URA3 5-FOA growth, OD615, 2 d; at 10 µM; active compounds read high; strain carries analog-sensitive mutant Cbk1 kinase
[7] = RAM signaling pathway blockade in yeast – S. cerevisiae, Pdr1DBD-CYC8 efflux-inhibited sensitized strain, primary screen (AID 1298;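 active = RAM network inhibition above 8.4% in each of two replicates, 3 SD over the compound average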;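 note: 0% = DMSO untreated cells without growth and 100% = 10 µM 1-NA-PP1 full growth; higher means more yeast growth rescued from 5-FOA killing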); settings: S. cerevisiae cbk1-as DSE1-URA3 strain, 5-FOA growth OD615, 2 d; at 50 µM; active compounds read high

CCC(=O)N=c1sc2cc(F)cc(F)c2n1C
inactive: growth inhibition [1] -6.05% | growth inhibition [2] -7.75% | viability increase [3] -5.39% | viability [4] 93.4% | viability [5] 87.8% | inhibition [6] 1.4% | RAM network inhibition [7] 3.13%

N#CCCN1CCN(S(=O)(=O)c2ccc(S(=O)(=O)NCC3CCCO3)cc2)CC1 (configuration not stated)
inactive: growth inhibition [1] -1.2% | growth inhibition [2] 5.28% | viability increase [3] 0.55% | viability [4] 105% | viability [5] 104% | inhibition [6] 0.51% | RAM network inhibition [7] -2.15%

COC(=O)CC1SC(=O)NC1=Nc1ccccc1 (configuration not stated)
inactive: growth inhibition [1] -7.63% | growth inhibition [2] -0.1% | viability increase [3] 0.96% | viability [4] 106% | viability [5] 89.1% | inhibition [6] 1.42% | RAM network inhibition [7] 4.94%

CCOC(=O)N1CCC(NC(=O)CSCc2nc(-c3sccc3C)oc2C)CC1
inactive: growth inhibition [1] -9.01% | growth inhibition [2] -10.5% | viability increase [3] -1.24% | viability [4] 90% | viability [5] 83.5% | inhibition [6] 1.34% | RAM network inhibition [7] 6.2%

COC(=O)c1ccc2c(c1)N(C)CCS2
inactive: growth inhibition [1] -7.72% | growth inhibition [2] -2.27% | viability increase [3] -0.04% | viability [4] 101% | viability [5] 93.9% | inhibition [6] 0.22% | RAM network inhibition [7] -0.26%

O=C(Nc1ccccc1C(=O)N1CCOCC1)c1ccco1
inactive: growth inhibition [1] -6.66% | growth inhibition [2] -11.1% | viability increase [3] -0.74% | viability [4] 101% | viability [5] 105% | inhibition [6] 0.27% | RAM network inhibition [7] 2.67%

CC(C)c1nc(SCC(=O)Nc2ccc3c(c2)OCCO3)c2c(=O)n(C)c(=O)n(C)c2n1
inactive: growth inhibition [1] 0.9% | growth inhibition [2] 4.21% | viability increase [3] -2.28% | viability [4] 85.4% | viability [5] 84.4% | inhibition [6] 3.59% | RAM network inhibition [7] 5.72%

Nn1c(SC/C=C/c2ccccc2)nnc1-c1ccccn1
inactive: growth inhibition [1] -5.81% | growth inhibition [2] -10% | viability increase [3] -0.88% | viability [4] 103% | viability [5] 95.1% | inhibition [6] -0.5% | RAM network inhibition [7] -2.02%

O=C(c1ccc(CN2CCOCC2)cc1)N1CCN(Cc2ccccc2)CC1
inactive: growth inhibition [1] -15% | growth inhibition [2] -5.85% | viability increase [3] 0.28% | viability [4] 97.5% | viability [5] 97.9% | inhibition [6] 0.83% | RAM network inhibition [7] 12.1%

Cc1c(C(=O)NCc2cccnc2)sc2nc(-c3ccc(F)cc3)cn12
inactive: growth inhibition [1] -6.33% | growth inhibition [2] 22.2% | viability increase [3] 0.45% | viability [4] 77.3% | viability [5] 78% | inhibition [6] 1.01% | RAM network inhibition [7] 2.56%

CC1CCCN(Cc2nc3c(c(=O)n(C)c(=O)n3C)n2Cc2cccc3ccccc23)C1 (configuration not stated)
inactive: growth inhibition [1] -4.69% | growth inhibition [2] -2.08% | viability increase [3] -3.36% | viability [4] 73.2% | viability [5] 80% | inhibition [6] 1.08% | RAM network inhibition [7] 0.76%

Oc1c(C(c2ccccc2)N2CCCCC2)sc2ncnn12 (configuration not stated)
inactive: growth inhibition [1] -0.17% | growth inhibition [2] -3.96% | viability increase [3] -0.8% | viability [4] 95.7% | viability [5] 91.8% | inhibition [6] 1.76% | RAM network inhibition [7] 0.66%

O=C1CC(c2cccs2)CC(O)=C1C=NCCN1CCNCC1 (configuration not stated)
inactive: growth inhibition [1] -11.8% | growth inhibition [2] -6.3% | viability increase [3] -0.54% | viability [4] 98.9% | viability [5] 97.2% | inhibition [6] 0.995% | RAM network inhibition [7] -0.42%

Cc1cc(Nc2ccc(F)c(Cl)c2)n2nc(C)nc2n1
inactive: growth inhibition [1] 1.03% | growth inhibition [2] 15.8% | viability increase [3] -3.61% | viability [4] 97.2% | viability [5] 92.4% | inhibition [6] 1.94% | RAM network inhibition [7] 0.68%

CCOCCCNC(=O)c1cn(C)c2ccc(S(=O)(=O)N(C)C3CCCCC3)cc2c1=O
inactive: growth inhibition [1] -5.04% | growth inhibition [2] -14.3% | viability increase [3] -4.93% | viability [4] 108% | viability [5] 101% | inhibition [6] 0.93% | RAM network inhibition [7] -0.73%

Cc1cc2ncn(CC(O)COC3CCCCC3)c2cc1C (configuration not stated)
inactive: growth inhibition [1] -8.15% | growth inhibition [2] -2.2% | viability increase [3] -2.98% | viability [4] 89.9% | viability [5] 90.3% | inhibition [6] 1.75% | RAM network inhibition [7] 4.21%

O=c1c2[nH]c3ccc(F)cc3c2ncn1CCN1CCN(Cc2ccccc2)CC1
inactive: growth inhibition [1] -2.19% | growth inhibition [2] 1.39% | viability increase [3] -3.25% | viability [4] 86.3% | viability [5] 80.3% | inhibition [6] 1.52% | RAM network inhibition [7] 1.11%

O=C(O)CCn1c(=O)[nH]c2ccccc2c1=O
inactive: growth inhibition [1] -6.32% | growth inhibition [2] -15.1% | viability increase [3] 0.62% | viability [4] 109% | viability [5] 105% | inhibition [6] 1.34% | RAM network inhibition [7] 0.63%

CCOc1cc(/C=N/O)cc(Br)c1OC
inactive: growth inhibition [1] -1.28% | growth inhibition [2] -18.2% | viability increase [3] -3.13% | viability [4] 106% | viability [5] 97.1% | inhibition [6] 1.22% | RAM network inhibition [7] 5.14%

Cn1c2c(c3ccccc31)CC/C2=N\O
inactive: growth inhibition [1] 1.57% | growth inhibition [2] 18.9% | viability increase [3] -0.84% | viability [4] 100% | viability [5] 99% | inhibition [6] 1% | RAM network inhibition [7] 1.01%

Cc1c(NS(=O)(=O)CC23CCC(CC2=O)C3(C)C)c(=O)n(-c2ccccc2)n1C (configuration not stated)
inactive: growth inhibition [1] 5.19% | growth inhibition [2] -4.44% | viability increase [3] -2.6% | viability [4] 99.5% | viability [5] 96.4% | inhibition [6] 2.22% | RAM network inhibition [7] 3.5%

CCC(SCC(=O)OC)C(=O)Nc1nnc(C(C)C)s1 (configuration not stated)
inactive: growth inhibition [1] 1.46% | growth inhibition [2] 8.39% | viability increase [3] -1.27% | viability [4] 98.8% | viability [5] 98.1% | inhibition [6] 2.43% | RAM network inhibition [7] 2.05%

CCN1CCN(CC(=O)Nc2ccccc2)C(=O)C1=O
inactive: growth inhibition [1] -2.23% | growth inhibition [2] 9.12% | viability increase [3] 0.2% | viability [4] 103% | viability [5] 107% | inhibition [6] 1.19% | RAM network inhibition [7] -0.21%

COc1cccc(C2c3c(oc4ccccc4c3=O)C(=O)N2c2ccccn2)c1 (configuration not stated)
inactive: growth inhibition [1] -2.5% | growth inhibition [2] -15.9% | viability increase [3] 0.48% | viability [4] 92.4% | viability [5] 97.2% | inhibition [6] 0.28% | RAM network inhibition [7] 4.39%

O=C(NCCC1=CCCCC1)C1CCCN(S(=O)(=O)c2cccc3cccnc23)C1 (configuration not stated)
inactive: growth inhibition [1] -14.8% | growth inhibition [2] -12.7% | viability increase [3] -1.42% | viability [4] 89% | viability [5] 80.6% | inhibition [6] 2.14% | RAM network inhibition [7] 5.84%

CCc1c(C)nc(SCCOc2ccc(OC)cc2)[nH]c1=O
inactive: growth inhibition [1] -12.6% | growth inhibition [2] -9.17% | viability increase [3] -0.04% | viability [4] 108% | viability [5] 93.9% | inhibition [6] -0.015% | RAM network inhibition [7] 1.64%

NC(=O)c1ccsc1NC(=O)c1cccs1
inactive: growth inhibition [1] -5% | growth inhibition [2] -5.65% | viability increase [3] -2.23% | viability [4] 104% | viability [5] 92.8% | inhibition [6] 1.59% | RAM network inhibition [7] 0.37%

CC(C)c1ccc(C2CC(=O)N3CN(C)CSC3=C2C#N)cc1 (configuration not stated)
inactive: growth inhibition [1] 4.19% | growth inhibition [2] 25% | viability increase [3] -4.3% | viability [4] 91.4% | viability [5] 93.9% | inhibition [6] 1.75% | RAM network inhibition [7] -0.52%

O=C1CN(C(=O)c2ccc(Br)o2)C(c2ccccc2)c2cc(Br)ccc2N1 (configuration not stated)
inactive: growth inhibition [1] -9.54% | growth inhibition [2] -12.8% | viability increase [3] -8.1% | viability [4] 58.3% | viability [5] 55.6% | inhibition [6] 4.09% | RAM network inhibition [7] 6.05%

CC(C)c1ccc(NC(=O)c2cccnc2)cc1
inactive: growth inhibition [1] -3.85% | growth inhibition [2] -12.2% | viability increase [3] 0.68% | viability [4] 89.4% | viability [5] 94.3% | inhibition [6] 0.32% | RAM network inhibition [7] 2.26%

COc1ccc(-c2cc(N)n(S(=O)(=O)Cc3ccccc3)n2)c(OC)c1
inactive: growth inhibition [1] -2.75% | growth inhibition [2] -12.7% | viability increase [3] 0.27% | viability [4] 101% | viability [5] 96.8% | inhibition [6] 2.42% | RAM network inhibition [7] 5.13%

COc1ccc(OC)c(C2CC(=O)N3CN(c4cccc(Cl)c4C)CSC3=C2C#N)c1 (configuration not stated)
inactive: growth inhibition [1] 2.17% | growth inhibition [2] 13.8% | viability increase [3] -5.48% | viability [4] 74% | viability [5] 72.1% | inhibition [6] 1.87% | RAM network inhibition [7] 2.07%

COC(=O)CSc1ccc2nnc(-c3ccc(OC)c(OC)c3)n2n1
inactive: growth inhibition [1] -10.3% | growth inhibition [2] -18.4% | viability increase [3] -0.56% | viability [4] 106% | viability [5] 107% | inhibition [6] -0.01% | RAM network inhibition [7] 3.82%

COc1ccc(-c2c(C)oc3c(CN4CCN(C)CC4)c(O)ccc3c2=O)cc1
inactive: growth inhibition [1] -13.2% | growth inhibition [2] -13.7% | viability increase [3] -8.83% | viability [4] 106% | viability [5] 96.5% | inhibition [6] 0.58% | RAM network inhibition [7] -0.85%

Cc1nn(C)c(C)c1S(=O)(=O)N(CC(=O)Nc1ccccn1)c1ccc(C(C)C)cc1
inactive: growth inhibition [1] -2.97% | growth inhibition [2] -15.5% | viability increase [3] -1.21% | viability [4] 80.1% | viability [5] 82.2% | inhibition [6] 2% | RAM network inhibition [7] -0.48%

CN(C)CCN(Cc1ccccc1)c1ccnc(N(C)C)c1C#N
inactive: growth inhibition [1] -13.2% | growth inhibition [2] -17.6% | viability increase [3] -4.22% | viability [4] 85.2% | viability [5] 89.5% | inhibition [6] 1.11% | RAM network inhibition [7] 2.08%
